The values below come from ChEMBL document CHEMBL3352584, “Novel DNA gyrase inhibiting spiropyrimidinetriones with a benzisoxazole scaffold: SAR and in vivo characterization” (J Med Chem, 2014).

SMILES strings stand for the structures. ≈ marks a conversion by molar mass, not a printed value.

The first data set has as its target DNA gyrase (Escherichia coli, UniProt P0AES4+P0AES6). The data set can be described thus: Inhibition of Escherichia coli DNA gyrase using fluorescence-tagged DNA by fluorescenct polarization assay. In kind it is protein-complex assay. In a few lines:
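E. coli DNA gyrase supercoiling assay. The read-out was differential binding of a fluorescence-tagged DNA to relaxed versus supercoiled DNA, giving IC50.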
As usually defined, the IC50 is the concentration needed to halve the response being measured. Higher therefore signals weaker potency. `CC1CN2c3c(cc4c(C(C)(C)C)noc4c3F)CC3(C(=O)NC(=O)NC3=O)C2C(C)O1` (racemic) gave an IC50 of 4000 nM.
On the same count and under the same terms, the same measure for `Cc1noc2c(F)c3c(cc12)CC1(C(=O)NC(=O)NC1=O)[C@@H]1[C@@H](C)O[C@@H](C)CN31`: greater than 83000 nM; for `C[C@@H]1CN2c3c(cc4c(N)noc4c3F)CC3(C(=O)NC(=O)NC3=O)[C@H]2[C@H](C)O1`: 260 nM; for `COc1noc2c(F)c3c(cc12)CC1(C(=O)NC(=O)NC1=O)[C@H]1[C@H](C)O[C@H](C)CN31`: 970 nM.

Tested on in another data set: not listed separately
The data set is described as follows: Fraction unbound in human plasma at 10 uM after 16 hrs by LC-MS/MS analysis. It is filed as ADME, cell-free. In a few lines:
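Compound at 10 μM in human, rat or mouse plasma, equilibrium dialysis against buffer at 37 °C for 16 h. Buffer and plasma concentrations measured by LC-MS/MS, and the free fraction taken from their ratio.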
The term fraction unbound denotes the share of the substance not bound to proteins or other matrix. Compound `CC1CN2c3c(cc4c(C(C)(C)C)noc4c3F)CC3(C(=O)NC(=O)NC3=O)C2C(C)O1` (racemic) had a fraction unbound at 16 h, 10 µM of 0.042.
The same measure, in the same setting: next, `Cc1noc2c(F)c3c(cc12)CC1(C(=O)NC(=O)NC1=O)[C@@H]1[C@@H](C)O[C@@H](C)CN31`: 0.035; `C[C@@H]1CN2c3c(cc4c(N)noc4c3F)CC3(C(=O)NC(=O)NC3=O)[C@H]2[C@H](C)O1`: 0.13; `COc1noc2c(F)c3c(cc12)CC1(C(=O)NC(=O)NC1=O)[C@H]1[C@H](C)O[C@H](C)CN31`: 0.09.

Tested on in the next data set: not listed separately
The data set is described as follows: Solubility of the compound. In kind it is physicochemical.
The solubility is the concentration that dissolves in the medium under given conditions. Read a low solubility as a poorly soluble substance. Turning to `CC1CN2c3c(cc4c(C(C)(C)C)noc4c3F)CC3(C(=O)NC(=O)NC3=O)C2C(C)O1` (racemic), the solubility is 770 µM (≈ 342 µg/mL).
On the same count and under the same terms, the same measure for `Cc1noc2c(F)c3c(cc12)CC1(C(=O)NC(=O)NC1=O)[C@@H]1[C@@H](C)O[C@@H](C)CN31`: greater than 1000 µM; for `C[C@@H]1CN2c3c(cc4c(N)noc4c3F)CC3(C(=O)NC(=O)NC3=O)[C@H]2[C@H](C)O1`: 330 µM (≈ 133 µg/mL).
Same read-out and setting: next, `COc1noc2c(F)c3c(cc12)CC1(C(=O)NC(=O)NC1=O)[C@H]1[C@H](C)O[C@H](C)CN31`: 510 µM (≈ 213 µg/mL).

The test system of a further data set is Streptococcus pneumoniae. The data set can be described thus: Antimicrobial activity against Streptococcus pneumoniae by broth microdilution method. In kind it is functional. In a few lines:
(§1)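 Broth microdilution following CLSI guidelines. Values under 12.5 μM are averages of three or more replicates.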
In general terms: Dilution methods test growth across graded concentrations, often in twofold steps.
In the case of `CC1CN2c3c(cc4c(C(C)(C)C)noc4c3F)CC3(C(=O)NC(=O)NC3=O)C2C(C)O1` (racemic), the MIC worked out at 200 µM (≈ 88.9 µg/mL).
Turning to `Cc1noc2c(F)c3c(cc12)CC1(C(=O)NC(=O)NC1=O)[C@@H]1[C@@H](C)O[C@@H](C)CN31`, the MIC was greater than 200 µM.
`C[C@@H]1CN2c3c(cc4c(N)noc4c3F)CC3(C(=O)NC(=O)NC3=O)[C@H]2[C@H](C)O1`: the MIC came to 6.2 µM (≈ 2.5 µg/mL).
In the case of `COc1noc2c(F)c3c(cc12)CC1(C(=O)NC(=O)NC1=O)[C@H]1[C@H](C)O[C@H](C)CN31`, the MIC stood at 25 µM (≈ 10.5 µg/mL).

The next data set deals with Streptococcus pyogenes. The data set can be described thus: Antimicrobial activity against Streptococcus pyogenes by broth microdilution method. It is filed as functional. In a few lines: as §1
With `CC1CN2c3c(cc4c(C(C)(C)C)noc4c3F)CC3(C(=O)NC(=O)NC3=O)C2C(C)O1` (racemic), the MIC came out at 50 µM (≈ 22.2 µg/mL).
Still for that read-out and setting: next, `C[C@@H]1CN2c3c(cc4c(N)noc4c3F)CC3(C(=O)NC(=O)NC3=O)[C@H]2[C@H](C)O1`: 3.1 µM (≈ 1.25 µg/mL); `COc1noc2c(F)c3c(cc12)CC1(C(=O)NC(=O)NC1=O)[C@H]1[C@H](C)O[C@H](C)CN31`: 6.2 µM (≈ 2.59 µg/mL).

A further data set concerns Staphylococcus aureus. The data set can be described thus: Antimicrobial activity against methicillin-sensitive Staphylococcus aureus by broth microdilution method. It is filed as functional. In a few lines: as §1
Regarding `CC1CN2c3c(cc4c(C(C)(C)C)noc4c3F)CC3(C(=O)NC(=O)NC3=O)C2C(C)O1` (racemic), the MIC was determined as 18 µM (≈ 8 µg/mL).
On the same count and under the same terms, the same measure for `Cc1noc2c(F)c3c(cc12)CC1(C(=O)NC(=O)NC1=O)[C@@H]1[C@@H](C)O[C@@H](C)CN31`: greater than 200 µM; for `C[C@@H]1CN2c3c(cc4c(N)noc4c3F)CC3(C(=O)NC(=O)NC3=O)[C@H]2[C@H](C)O1`: 25 µM (≈ 10.1 µg/mL).
Still for that read-out and setting: the same measure for `COc1noc2c(F)c3c(cc12)CC1(C(=O)NC(=O)NC1=O)[C@H]1[C@H](C)O[C@H](C)CN31`: 3.1 µM (≈ 1.3 µg/mL).

The next data set relates to Staphylococcus aureus. The data set can be described thus: Antimicrobial activity against methicillin-resistant and quinolone-resistant Staphylococcus aureus by broth microdilution method. In kind it is functional. In a few lines:
as §1
`CC1CN2c3c(cc4c(C(C)(C)C)noc4c3F)CC3(C(=O)NC(=O)NC3=O)C2C(C)O1` (racemic) gave an MIC of 18 µM (≈ 8 µg/mL).
With `Cc1noc2c(F)c3c(cc12)CC1(C(=O)NC(=O)NC1=O)[C@@H]1[C@@H](C)O[C@@H](C)CN31`, the MIC is greater than 200 µM.
Turning to `C[C@@H]1CN2c3c(cc4c(N)noc4c3F)CC3(C(=O)NC(=O)NC3=O)[C@H]2[C@H](C)O1`, the MIC amounted to 50 µM (≈ 20.2 µg/mL).
On to `COc1noc2c(F)c3c(cc12)CC1(C(=O)NC(=O)NC1=O)[C@H]1[C@H](C)O[C@H](C)CN31`, for which the MIC was determined as 3.1 µM (≈ 1.3 µg/mL).

The test system of the next data set is Haemophilus influenzae. The data set can be described thus: Antimicrobial activity against Haemophilus influenzae by broth microdilution method. In kind it is functional. In a few lines: as §1
Take `CC1CN2c3c(cc4c(C(C)(C)C)noc4c3F)CC3(C(=O)NC(=O)NC3=O)C2C(C)O1` (racemic): the MIC turned out to be 200 µM (≈ 88.9 µg/mL).
Still for that read-out and setting: the same measure for `Cc1noc2c(F)c3c(cc12)CC1(C(=O)NC(=O)NC1=O)[C@@H]1[C@@H](C)O[C@@H](C)CN31`: greater than 200 µM; for `C[C@@H]1CN2c3c(cc4c(N)noc4c3F)CC3(C(=O)NC(=O)NC3=O)[C@H]2[C@H](C)O1`: 1.6 µM (≈ 0.645 µg/mL).
The same measure, in the same setting: next, `COc1noc2c(F)c3c(cc12)CC1(C(=O)NC(=O)NC1=O)[C@H]1[C@H](C)O[C@H](C)CN31`: 3.1 µM (≈ 1.3 µg/mL).

A further data set concerns Escherichia coli. The data set is described as follows: Antimicrobial activity against Escherichia coli by broth microdilution method. In kind it is functional. In a few lines: as §1
As to `CC1CN2c3c(cc4c(C(C)(C)C)noc4c3F)CC3(C(=O)NC(=O)NC3=O)C2C(C)O1` (racemic), the MIC is greater than 200 µM.
Same read-out and setting: the same measure for `Cc1noc2c(F)c3c(cc12)CC1(C(=O)NC(=O)NC1=O)[C@@H]1[C@@H](C)O[C@@H](C)CN31`: greater than 200 µM.
On the same count and under the same terms, the same measure for `C[C@@H]1CN2c3c(cc4c(N)noc4c3F)CC3(C(=O)NC(=O)NC3=O)[C@H]2[C@H](C)O1`: 100 µM (≈ 40.3 µg/mL).
Same read-out and setting: the same measure for `COc1noc2c(F)c3c(cc12)CC1(C(=O)NC(=O)NC1=O)[C@H]1[C@H](C)O[C@H](C)CN31`: 200 µM (≈ 83.7 µg/mL).

A further data set concerns Escherichia coli. The data set can be described thus: Antimicrobial activity against tolC-deficient Escherichia coli by broth microdilution method. It is filed as functional. In a few lines:
as §1
`CC1CN2c3c(cc4c(C(C)(C)C)noc4c3F)CC3(C(=O)NC(=O)NC3=O)C2C(C)O1` (racemic) displayed an MIC of 3.1 µM (≈ 1.38 µg/mL).
The same measure, in the same setting: the same measure for `Cc1noc2c(F)c3c(cc12)CC1(C(=O)NC(=O)NC1=O)[C@@H]1[C@@H](C)O[C@@H](C)CN31`: 50 µM (≈ 20.1 µg/mL); for `C[C@@H]1CN2c3c(cc4c(N)noc4c3F)CC3(C(=O)NC(=O)NC3=O)[C@H]2[C@H](C)O1`: no more than 0.2 µM; for `COc1noc2c(F)c3c(cc12)CC1(C(=O)NC(=O)NC1=O)[C@H]1[C@H](C)O[C@H](C)CN31`: no more than 0.2 µM.
